The results in this text go back to ChEMBL document CHEMBL4184325, “Discovery of 4,7-Diamino-5-(4-phenoxyphenyl)-6-methylene-pyrimido[5,4- b]pyrrolizines as Novel Bruton's Tyrosine Kinase Inhibitors” (J Med Chem, 2018).

This experiment relates to TMD8. Briefly: Cell cycle arrest in human TMD8 cells assessed as accumulation at G2 phase at 10 nM after 48 hrs by propidium iodide staining-based flow cytometric method (reference value: 14.53%). The class given is functional. In outline:
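TMD8 cells in RPMI-1640 with FBS, 37 °C, 5% CO2, treated at indicated concentrations for 48 h; permeabilized cells stained with propidium iodide and analysed by flow cytometry for cell-cycle phase distribution. Three independent experiments, mean ± SD.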
In general terms: A flow cytometer gives signals particle by particle.

Regarding `C=CC(=O)N[C@@H]1Cn2c(c(-c3ccc(Oc4ccccc4)cc3)c3c(N)ncnc32)C1=C`, the Activity is 11.12%.
